In ChEMBL document CHEMBL2331490, “Synthesis and in vitro evaluation of new derivatives of 2-substituted-6-fluorobenzo[d]thiazoles as cholinesterase inhibitors” (Bioorg Med Chem, 2013):

Tests used:
[1] = Lipophilicity, log k of the compound by HPLC analysis; assay type: physicochemical
How it was run: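 Mobile phase MeOH/water 70:30, 1.0 mL/min, column at 45 °C, samples at 10 °C, photodiode array detection. log k calculated from k.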

Cholinesterase = Cholinesterase (Equus caballus, UniProt P81908); assay: Inhibition of equine BChE using after 10 mins by Ellman's method
Cholinesterase, sequence (P81908 whole entry): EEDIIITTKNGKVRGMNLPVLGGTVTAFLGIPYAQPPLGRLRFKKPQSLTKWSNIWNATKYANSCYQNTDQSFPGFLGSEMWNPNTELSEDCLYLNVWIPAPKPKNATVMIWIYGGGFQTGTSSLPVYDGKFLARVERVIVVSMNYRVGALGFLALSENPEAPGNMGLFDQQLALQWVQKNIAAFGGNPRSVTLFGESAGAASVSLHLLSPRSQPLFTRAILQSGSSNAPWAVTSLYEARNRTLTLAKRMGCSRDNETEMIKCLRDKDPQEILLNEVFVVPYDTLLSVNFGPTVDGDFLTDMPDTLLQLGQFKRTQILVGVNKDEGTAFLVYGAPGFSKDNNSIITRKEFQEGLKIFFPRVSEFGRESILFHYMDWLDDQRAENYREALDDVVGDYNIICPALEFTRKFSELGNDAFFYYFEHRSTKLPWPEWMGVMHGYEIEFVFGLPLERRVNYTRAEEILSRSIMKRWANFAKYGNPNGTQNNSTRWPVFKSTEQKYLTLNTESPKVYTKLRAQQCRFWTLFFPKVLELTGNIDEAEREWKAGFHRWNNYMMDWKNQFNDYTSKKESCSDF
How it was run: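 BChE from equine serum, diluted in phosphate buffer (0.1 M, pH 8). Catalytic activity in the final mixture was 0.14 U/mL. Enzyme was preincubated with compound (dioxane stock diluted in water) for 5 min at 25 °C. Then 0.5 mM DTNB and 0.25 mM acetylthiocholine were added, incubated 10 min at 25 °C, and absorbance read at 412 nm. IC50 taken from %inhibition versus concentration, 3 replicates.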

Acetylcholinesterase = Acetylcholinesterase (Electrophorus electricus, UniProt O42275); assay: Inhibition of Electrophorus electricus AChE using acetylthiocholine as substrate after 10 mins by Ellman's method
Acetylcholinesterase, sequence (O42275 whole entry): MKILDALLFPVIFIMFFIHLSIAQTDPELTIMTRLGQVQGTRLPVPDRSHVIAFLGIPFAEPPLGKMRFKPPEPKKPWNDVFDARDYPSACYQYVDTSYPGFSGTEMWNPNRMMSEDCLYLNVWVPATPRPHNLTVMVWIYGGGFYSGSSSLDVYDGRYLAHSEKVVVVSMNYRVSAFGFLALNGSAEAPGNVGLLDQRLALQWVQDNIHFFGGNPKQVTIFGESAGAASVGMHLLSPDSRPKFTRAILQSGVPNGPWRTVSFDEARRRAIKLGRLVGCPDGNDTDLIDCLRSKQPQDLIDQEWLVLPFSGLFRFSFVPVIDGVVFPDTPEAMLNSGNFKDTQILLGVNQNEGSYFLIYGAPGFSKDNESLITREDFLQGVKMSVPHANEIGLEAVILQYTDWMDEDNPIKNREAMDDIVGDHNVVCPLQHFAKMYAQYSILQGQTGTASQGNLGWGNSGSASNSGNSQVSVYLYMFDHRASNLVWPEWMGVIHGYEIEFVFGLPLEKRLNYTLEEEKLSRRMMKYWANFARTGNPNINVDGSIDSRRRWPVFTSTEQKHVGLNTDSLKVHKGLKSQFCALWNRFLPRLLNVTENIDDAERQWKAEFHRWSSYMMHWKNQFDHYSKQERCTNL

[2] = Lipophilicity, log P of the compound calculated using ChemOffice software
MCF7 [3] = assay: Growth inhibition of human MCF7 cells at 0.01 to 100 umol/l measured immediately by xCelligence RTCA SP assay; assay type: cell-based
How it was run: (§1)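 MCF7 (p37) grown in DMEM with 10% FCS, penicillin-streptomycin and 0.01 mg/mL insulin. Seeded at 75.000 cells/well on impedance E-plates and monitored hourly as cell index. Treated in log phase with compounds in DMSO, 0.01–2500 µmol/L, in triplicate. CI normalized to the last point before addition. Vehicle control 0.1% DMSO; 10% DMSO as 0% viability. IC50 taken at 24 h.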

MCF7 [4] = assay: Growth inhibition of human MCF7 cells at 2500 umol/l measured immediately by xCelligence RTCA SP assay; assay type: cell-based; details: mcf7, 2500 µM; how it was run: as §1
MCF7 [5] = assay: Growth inhibition of human MCF7 cells at 1000 umol/l measured immediately by xCelligence RTCA SP assay; assay type: cell-based; details: mcf7, 1000 µM; how it was run: as §1
HepG2 [6] = assay: Growth inhibition of human HepG2 cells at >10 umol/l after 24 hrs by MTS assay; assay type: cell-based; details: hepg2, 24 h
How it was run: (§2)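 HepG2 (p13) grown in MEM with 10% FBS, L-glutamine and non-essential amino acids at 37 °C, 5% CO2. Seeded at 10,000 cells/well and treated next day with compounds in DMSO, 12 concentrations (0.001–5000 or 0.001–2500 µmol/L), in triplicate. Controls were untreated cells, 10% DMSO (0% viability), no cells and vehicle. After 24 h, MTS reagent was added for 3.5 h at 37 °C and A490 was read. IC50 from curve fit.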

MCF7 [7] = assay: Cytotoxicity against human MCF7 cells after 24 hrs by xCelligence RTCA SP assay; assay type: cell-based; details: MCF7, 24 h; how it was run: as §1
HepG2 [8] = assay: Cytotoxicity against human HepG2 cells after 24 hrs by MTS assay; assay type: cell-based; details: HepG2, 24 h; how it was run: as §2
MCF7 [9] = assay: Growth inhibition of human MCF7 cells at 2500 umol/l measured after 24 hrs by xCelligence RTCA SP assay; assay type: cell-based; details: mcf7, 24 h, 2500 µM; how it was run: as §1
MCF7 [10] = assay: Growth inhibition of human MCF7 cells at 1000 umol/l measured after 24 hrs by xCelligence RTCA SP assay; assay type: cell-based; details: mcf7, 24 h, 1000 µM; how it was run: as §1
HepG2 [11] = assay: Growth inhibition of human HepG2 cells at <1000 umol/l after 24 hrs by MTS assay; assay type: cell-based; details: hepg2, 24 h; how it was run: as §2
HepG2 [12] = assay: Growth inhibition of human HepG2 cells at >1000 umol/l after 24 hrs by MTS assay; assay type: cell-based; details: hepg2, 24 h; how it was run: as §2
HepG2 [13] = assay: Growth inhibition of human HepG2 cells at <100 umol/l after 24 hrs by MTS assay; assay type: cell-based; details: hepg2, 24 h; how it was run: as §2
HepG2 [14] = assay: Growth inhibition of human HepG2 cells at >100 umol/l after 24 hrs by MTS assay; assay type: cell-based; details: hepg2, 24 h; how it was run: as §2

Structure (SMILES) | log K [1] | IC50 (Cholinesterase) [µM] | IC50 (Acetylcholinesterase) [µM] | logP [2] | also measured
CC(C)[C@H](NC(=O)OCC(Cl)(Cl)Cl)C(=O)N[C@H](C)c1nc2ccc(F)cc2s1 | 0.8043 | 26.6 | 30.3 | 4.89 | –
CC(C)[C@H](NC(=O)OCC(F)(F)F)C(=O)N[C@H](C)c1nc2ccc(F)cc2s1 | 0.5643 | 72 | 49.4 | 4.15 | –
CC(C)[C@H](NC(=O)OCC(F)(F)C(F)F)C(=O)N[C@H](C)c1nc2ccc(F)cc2s1 | 0.5237 | 33.8 | 29 | 4.09 | –
CC(C)[C@H](NC(=O)OCC(F)(F)C(F)(F)C(F)(F)F)C(=O)N[C@H](C)c1nc2ccc(F)cc2s1 | 0.9218 | 83.2 | 85.5 | 5.35 | –
CCC[C@H](NC(=O)OC)C(=O)N[C@H](C)c1nc2ccc(F)cc2s1 | 0.4166 | 20.4 | 48.8 | 3.19 | –
CCC[C@H](NC(=O)OCC)C(=O)N[C@H](C)c1nc2ccc(F)cc2s1 | 0.4873 | 14.1 | 34.8 | 3.52 | –
CCCOC(=O)N[C@@H](CCC)C(=O)N[C@H](C)c1nc2ccc(F)cc2s1 | 0.5873 | 19.3 | 28.5 | 4.01 | –
CCC[C@H](NC(=O)OC(C)C)C(=O)N[C@H](C)c1nc2ccc(F)cc2s1 | 0.5752 | 32.2 | 21.3 | 3.84 | growth inhibition (GI) (MCF7 [3]): Non-toxic; growth inhibition (GI) (MCF7 [4]): Toxic; growth inhibition (GI) (MCF7 [5]): Toxic; growth inhibition (GI) (HepG2 [6]): Toxic; IC50 (MCF7 [7]): 1210 µM; IC50 (HepG2 [8]): 273 µM
CCCCOC(=O)N[C@@H](CCC)C(=O)N[C@H](C)c1nc2ccc(F)cc2s1 | 0.7231 | 19.6 | 28 | 4.43 | –
CCC[C@H](NC(=O)OCC(C)C)C(=O)N[C@H](C)c1nc2ccc(F)cc2s1 | 0.7063 | 26.1 | 20.2 | 4.41 | growth inhibition (GI) (MCF7 [3]): Non-toxic; growth inhibition (GI) (MCF7 [4]): Toxic; growth inhibition (GI) (MCF7 [5]): Toxic; growth inhibition (GI) (HepG2 [6]): Toxic; IC50 (MCF7 [7]): 612 µM; IC50 (HepG2 [8]): 275 µM
CCC[C@H](NC(=O)OCCCl)C(=O)N[C@H](C)c1nc2ccc(F)cc2s1 | 0.514 | 54.1 | 35.4 | 3.9 | –
CCC[C@H](NC(=O)OCC(Cl)(Cl)Cl)C(=O)N[C@H](C)c1nc2ccc(F)cc2s1 | 0.8297 | 62.7 | 28.6 | 4.91 | –
CCC[C@H](NC(=O)OCC(F)(F)F)C(=O)N[C@H](C)c1nc2ccc(F)cc2s1 | 0.5825 | 59 | 29.3 | 4.16 | –
CCC[C@H](NC(=O)OCC(F)(F)C(F)F)C(=O)N[C@H](C)c1nc2ccc(F)cc2s1 | 0.5415 | 43.9 | 30.7 | 4.11 | –
CCC[C@H](NC(=O)OCC(F)(F)C(F)(F)C(F)(F)F)C(=O)N[C@H](C)c1nc2ccc(F)cc2s1 | 0.9463 | 59.8 | 46 | 5.37 | –
COC(=O)N[C@H](C(=O)N[C@H](C)c1nc2ccc(F)cc2s1)C(C)C | 0.4113 | 32 | 91.2 | 3.17 | –
CCOC(=O)N[C@H](C(=O)N[C@H](C)c1nc2ccc(F)cc2s1)C(C)C | 0.4834 | 35.6 | 153 | 3.51 | growth inhibition (GI) (MCF7 [3]): Non-toxic; growth inhibition (GI) (MCF7 [9]): Non-toxic; growth inhibition (GI) (MCF7 [10]): Non-toxic; growth inhibition (GI) (MCF7 [4]): Toxic; growth inhibition (GI) (MCF7 [5]): Toxic; growth inhibition (GI) (HepG2 [11]): Non-toxic; growth inhibition (GI) (HepG2 [12]): Toxic; IC50 (MCF7 [7]): > 4390 µM; IC50 (HepG2 [8]): > 5000 µM
CCCOC(=O)N[C@H](C(=O)N[C@H](C)c1nc2ccc(F)cc2s1)C(C)C | 0.5851 | 70.4 | 109 | 3.99 | growth inhibition (GI) (MCF7 [3]): Non-toxic; growth inhibition (GI) (MCF7 [10]): Non-toxic; growth inhibition (GI) (MCF7 [4]): Toxic; growth inhibition (GI) (MCF7 [5]): Toxic; growth inhibition (GI) (HepG2 [13]): Non-toxic; growth inhibition (GI) (HepG2 [14]): Toxic; IC50 (MCF7 [7]): 4390 µM; IC50 (HepG2 [8]): 1730 µM
CCCCOC(=O)N[C@H](C(=O)N[C@H](C)c1nc2ccc(F)cc2s1)C(C)C | 0.7135 | 62.5 | 68.1 | 4.41 | –
CC(C)COC(=O)N[C@H](C(=O)N[C@H](C)c1nc2ccc(F)cc2s1)C(C)C | 0.7041 | 41.1 | 49.3 | 4.39 | –
CC(C)[C@H](NC(=O)OCCCl)C(=O)N[C@H](C)c1nc2ccc(F)cc2s1 | 0.5014 | 54.2 | 47.5 | 3.88 | –
CC(C)[C@H](NC(=O)OCCBr)C(=O)N[C@H](C)c1nc2ccc(F)cc2s1 | 0.5418 | – | 47.2 | 4 | –
CC(C)OC(=O)N[C@H](C(=O)N[C@H](C)c1nc2ccc(F)cc2s1)C(C)C [BENTHIAVALICARB-ISOPROPYL] | 0.5725 | 41.1 | 95 | 3.82 | –
COc1ccc2c3c1O[C@H]1C[C@@H](O)C=C[C@@]31CCN(C)C2 [GALANTAMINE] | – | – | – | 1.41 | –
CCN(C)C(=O)Oc1cccc([C@H](C)N(C)C)c1 [RIVASTIGMINE] | – | – | – | 2.36 | –
